Laboratory results from ChEMBL document CHEMBL2202989, “New adamantane phenylalkylamines with σ-receptor binding affinity and anticancer activity, associated with putative antagonism of neuropathic pain” (J Med Chem, 2012).

Assays:
[1] = Growth inhibition of human MSC cells after 48 hrs by SRB assay; type: cell-based
Outline: (§1)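 Cells grown in RPMI 1640 with 5% heat-inactivated FCS, 2 mM L-glutamine and antibiotics, 37 °C, 5% CO2. Seeded at 3500–30000 cells/well and left 24 h before dosing. DMSO solutions added at 10-fold dilutions from 100 to 0.01 μM for 48 h. Cells TCA-fixed and SRB-stained, absorbance read at 540 nm; GI50 derived against the time-zero plate.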

HUVEC = assay: (§2) Growth inhibition of human HUVEC cells after 48 hrs by SRB assay; type: cell-based; settings: huvec, 48 h; outline: as §1
[2] = as §2; type: cell-based; settings: HUVEC cells; outline: as §1
BXPC-3 = assay: Growth inhibition of human BxPC3 cells after 48 hrs by SRB assay; type: functional; settings: BXPC-3, 48 h; outline: as §1
HL-60(TB) = assay: Growth inhibition of human HL-60(TB) cells after 48 hrs by SRB assay; type: functional; settings: HL-60, 48 h; for CC50: read-out: LC50 (the source's name)
Outline: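 Cells kept in RPMI 1640 with 5% FCS at 37 °C, 5% CO2, and seeded 24 h before dosing. Compound given from DMSO at 10-fold dilutions, 100 to 0.01 μM, for 48 h. Cells fixed with TCA, stained with SRB, absorbance read at 540 nm. GI50 taken from a time-zero plate.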

U-251 = assay: Growth inhibition of human U251 cells after 48 hrs by SRB assay; type: functional; settings: U-251, 48 h; for CC50: read-out: LC50 (the source's name); outline: as §1
PC-3 = assay: Growth inhibition of human PC3 cells after 48 hrs by SRB assay; type: functional; settings: PC-3, 48 h; for CC50: read-out: LC50 (the source's name); outline: as §1
MCF7 = assay: Growth inhibition of human MCF7 cells after 48 hrs by SRB assay; type: functional; settings: MCF7, 48 h; for CC50: read-out: LC50 (the source's name); outline: as §1
NHDF = assay: (§3) Growth inhibition of human NHDF cells after 48 hrs by SRB assay; type: cell-based; settings: nhdf, 48 h; outline: as §1
[3] = as §3; type: cell-based; settings: NHDF cells; outline: as §1
DU-145 = assay: Growth inhibition of human DU145 cells after 48 hrs by SRB assay; type: functional; settings: DU-145, 48 h; for CC50: read-out: LC50 (the source's name); outline: as §1
HCT-15 = assay: Growth inhibition of human HCT15 cells after 48 hrs by SRB assay; type: functional; settings: HCT-15, 48 h; for CC50: read-out: LC50 (the source's name); outline: as §1
SK-HEP1 = assay: Growth inhibition of human SKHEP1 cells after 48 hrs by SRB assay; type: functional; settings: SK-HEP1, 48 h; for CC50: read-out: LC50 (the source's name); outline: as §1
HCT-116 = assay: Growth inhibition of human HCT116 cells after 48 hrs by SRB assay; type: functional; settings: HCT-116, 48 h; outline: as §1
OVCAR-5 = assay: Growth inhibition of human OVCAR5 cells after 48 hrs by SRB assay; type: functional; settings: OVCAR-5, 48 h; for CC50: read-out: LC50 (the source's name); outline: as §1
MIA PaCa-2 = assay: Growth inhibition of human MIAPaCa2 cells after 48 hrs by SRB assay; type: functional; settings: MIA PaCa-2, 48 h; for CC50: read-out: LC50 (the source's name); outline: as §1
[4] = Displacement of [3H]1,3-di-otolylguanidine from sigma 2 receptor in rat cerebral cortex membranes; type: cell membranes, Membrane
Outline: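 Rat cerebral cortex membranes incubated with 5 nM [3H]DTG plus 300 nM (+)-pentazocine to mask σ1 sites, together with a range of test concentrations, 2 h at 22 °C in Tris-HCl, pH 7.4. Nonspecific binding defined with 10 μM haloperidol.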

[5] = target: Sigma non-opioid intracellular receptor 1 (Homo sapiens, UniProt Q99720); assay: Displacement of [3H]-(+)-pentazocine from sigma 1 receptor in human Jurkat cell membrane; type: cell membranes
Outline: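 Jurkat cell membranes incubated with 8 nM [3H](+)-pentazocine and a range of test concentrations for 2 h at 22 °C in Tris-HCl buffer, pH 7.4. Nonspecific binding defined with 10 μM haloperidol. Run in triplicate.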

IGROV-1 = assay: Growth inhibition of human IGROV1 cells after 48 hrs by SRB assay; type: functional; settings: IGROV-1, 48 h; outline: as §1
[6] = read-out: LC50 (the source's name)

Sigma non-opioid intracellular receptor 1, sequence (Q99720 whole entry): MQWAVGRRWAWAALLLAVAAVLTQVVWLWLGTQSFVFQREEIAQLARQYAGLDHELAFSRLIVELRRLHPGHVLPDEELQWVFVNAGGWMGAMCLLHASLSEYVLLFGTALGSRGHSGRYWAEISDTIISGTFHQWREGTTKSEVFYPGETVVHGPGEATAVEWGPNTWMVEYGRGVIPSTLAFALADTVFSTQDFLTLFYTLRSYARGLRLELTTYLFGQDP

## c1ccc(C(c2ccc(CN3CCNCC3)cc2)C23CC4CC(CC(C4)C2)C3)cc1 (stereo not given)
[1]
  TGI: 3.14 µM
HUVEC
  LC50: 17.43 µM
  TGI: 5.98 µM
[2]
  GI50 at 48 h: 2.91 µM
BXPC-3
  GI50: 4.3 µM
  LC50: 0.00951 µM
  TGI: 6.9 µM
HL-60(TB)
  GI50: 0.00448 µM
  TGI: 0.00759 µM
  CC50: 0.1 µM
U-251
  GI50: 3.41 µM
  TGI: 5.92 µM
  CC50: 0.00843 µM
PC-3
  GI50: 3.89 µM
  TGI: 7.52 µM
  CC50: 0.0692 µM
MCF7
  GI50: 2.45 µM
  TGI: 5.51 µM
  CC50: 0.00857 µM
NHDF
  LC50: 9.73 µM
  TGI: 6.69 µM
[3]
  GI50 at 48 h: 3.66 µM
DU-145
  GI50: 4.23 µM
  TGI: 17.8 µM
  CC50: 0.0392 µM
HCT-15
  GI50: 3.28 µM
  TGI: 5.76 µM
  CC50: 0.00824 µM
SK-HEP1
  GI50: 3.51 µM
  TGI: 6.17 µM
  CC50: 0.00884 µM

## CCN1CCN(CCCc2ccc(C(c3ccccc3)C34CC5CC(CC(C5)C3)C4)cc2)CC1 (stereo not given)
[1]
  TGI: 8.69 µM
HUVEC
  LC50: 9.4 µM
  TGI: 6.73 µM
[2]
  GI50 at 48 h: 4.07 µM
BXPC-3
  GI50: 5.3 µM
  LC50: 0.1 µM
  TGI: 10.6 µM
U-251
  GI50: 4.29 µM
  TGI: 6.69 µM
  CC50: 0.00909 µM
PC-3
  GI50: 4.79 µM
  TGI: 7.84 µM
  CC50: 0.0109 µM
MCF7
  GI50: 3.05 µM
  TGI: 5.87 µM
  CC50: 0.00861 µM
HCT-116
  GI50: 3.29 µM
  TGI: 5.9 µM
HCT-116; [6]
  CC50: 0.00852 µM
NHDF
  LC50: 100 µM
  TGI: 36.6 µM
[3]
  GI50 at 48 h: 5.04 µM
DU-145
  GI50: 5.33 µM
  TGI: 8.5 µM
  CC50: 0.0117 µM
HCT-15
  GI50: 4.09 µM
  TGI: 7.64 µM
  CC50: 0.0473 µM
SK-HEP1
  GI50: 3.41 µM
  TGI: 6.01 µM
  CC50: 0.00861 µM

## CN1CCN(Cc2ccc(C(c3ccccc3)C34CC5CC(CC(C5)C3)C4)cc2)CC1 (stereo not given)
[1]
  TGI: 4.44 µM
HUVEC
  LC50: 100 µM
  TGI: 7.3 µM
[2]
  GI50 at 48 h: 4.12 µM
BXPC-3
  GI50: 4.83 µM
  LC50: 0.00913 µM
  TGI: 6.98 µM
HL-60(TB)
  GI50: 0.00463 µM
  TGI: 0.00914 µM
  CC50: 0.1 µM
U-251
  GI50: 3.62 µM
  TGI: 6.55 µM
  CC50: 0.00947 µM
OVCAR-5
  GI50: 5.31 µM
  TGI: 19.7 µM
  CC50: 0.0577 µM
PC-3
  GI50: 3.55 µM
  TGI: 6.25 µM
  CC50: 0.0685 µM
MCF7
  GI50: 2.25 µM
  TGI: 5.29 µM
  CC50: 0.00833 µM
MIA PaCa-2
  GI50: 3.61 µM
  TGI: 6.34 µM
  CC50: 0.00906 µM
NHDF
  LC50: 100 µM
  TGI: 10.4 µM
[3]
  GI50 at 48 h: 5.12 µM
DU-145
  GI50: 3.01 µM
  TGI: 6.41 µM
  CC50: 0.00908 µM
[4]
  IC50: 0.11 µM
HCT-15
  GI50: 3.5 µM
  TGI: 6.3 µM
  CC50: 0.0091 µM
[5]
  IC50: 0.0052 µM
SK-HEP1
  GI50: 3.35 µM
  TGI: 5.97 µM
  CC50: 0.00859 µM

## c1ccc(C(c2ccc(CCN3CCCCC3)cc2)C23CC4CC(CC(C4)C2)C3)cc1 (stereo not given)
[1]
  TGI: 18.3 µM
HUVEC
  LC50: 100 µM
  TGI: 9.33 µM
[2]
  GI50 at 48 h: 5.31 µM
BXPC-3
  GI50: 64.7 µM
  LC50: 0.1 µM
  TGI: 100 µM
U-251
  GI50: 24.8 µM
  TGI: 55.8 µM
  CC50: 0.0867 µM
OVCAR-5
  GI50: 37.3 µM
  TGI: 67.8 µM
  CC50: 0.0977 µM
PC-3
  GI50: 11.6 µM
  TGI: 41.2 µM
  CC50: 0.092 µM
MCF7
  GI50: 6.93 µM
  TGI: 42.4 µM
  CC50: 0.0985 µM
IGROV-1
  GI50: 17.7 µM
  TGI: 43.7 µM
IGROV-1; [6]
  CC50: 0.0687 µM
MIA PaCa-2
  GI50: 35.5 µM
  TGI: 63.3 µM
  CC50: 0.0911 µM
NHDF
  LC50: 99.34 µM
  TGI: 59 µM
[3]
  GI50 at 48 h: 18.6 µM
HCT-15
  GI50: 9.12 µM
  TGI: 43.7 µM
  CC50: 0.082 µM
SK-HEP1
  GI50: 8.61 µM
  TGI: 58.2 µM
  CC50: 0.1 µM
